Screening results (PubChem)
Compounds with a hit are over-represented: about 0.77% of the library has one in this group of screens.
hIAP activ = increases human intestinal alkaline phosphatase activity; activation factor at 10 µM; purified human IAP, CDP-Star luminescence, 30 min; active compounds read high; 1 = vehicle-only enzyme, 0 = enzyme-free background; 0.16% of 330,000 active;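 active = activation factor of the enzyme at least 2-fold when tested at 20 µM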
Target sequence (P09923 whole entry, looked up): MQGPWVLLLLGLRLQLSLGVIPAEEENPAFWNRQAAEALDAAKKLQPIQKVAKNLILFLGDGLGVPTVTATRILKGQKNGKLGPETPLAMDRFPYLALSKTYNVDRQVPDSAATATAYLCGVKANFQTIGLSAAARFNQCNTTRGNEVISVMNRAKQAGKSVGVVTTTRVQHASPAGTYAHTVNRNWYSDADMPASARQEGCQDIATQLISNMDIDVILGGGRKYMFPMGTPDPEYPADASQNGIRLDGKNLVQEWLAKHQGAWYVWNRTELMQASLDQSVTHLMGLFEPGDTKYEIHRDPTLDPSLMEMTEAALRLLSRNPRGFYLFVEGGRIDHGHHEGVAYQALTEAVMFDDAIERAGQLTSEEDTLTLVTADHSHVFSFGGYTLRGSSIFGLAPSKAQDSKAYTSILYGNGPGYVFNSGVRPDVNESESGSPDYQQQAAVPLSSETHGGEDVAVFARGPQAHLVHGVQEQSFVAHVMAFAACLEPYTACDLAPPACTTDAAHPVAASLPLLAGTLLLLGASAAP
bIAP activator = increases bovine intestinal alkaline phosphatase activity; purified bovine IAP, CDP-star luminescence, 30 min; active compounds read high; fold of DMSO-control signal, blank-subtracted; activation factor at 20 µM; 0.17% of 200,000 active; AID 1016;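 active = activation factor of 2 or more at 20 µM, a signal rise over negative controls twice the positive control's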
bIAP inhibitor = blocks bovine intestinal alkaline phosphatase activity; purified bovine IAP, CDP-star luminescence, 30 min; inhibition, % at 20 µM; 190,000 tested, under 10 active; AID 1019;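 active = over 50% inhibition of intestinal alkaline phosphatase at 20 µM in the single-dose screen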
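Incubation: 30 min reaction at room temperature / Material: purified bovine intestinal alkaline phosphatase (IAP) enzyme / Input: enzyme at 1/65,000,000 dilution / Dosing: 20 µM single dose / Signal: CDP-star luminescence signal / Reagent: CDP-star chemiluminescent phosphatase substrate, 30 µM final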
hIAP inh = blocks human intestinal alkaline phosphatase | P09923 | purified IAP, CDP-Star luminescence, 30 min | inhibition, % at 10 µM | 0.12% of 330,000 active | AID 2544;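 active = inhibition reaching a set limit with compound at 10 µM in the primary screen, cut at about 35% in these data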;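 also: plate controls were DMSO wells with enzyme for no effect and no-enzyme buffer wells for full effect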
mIAP block = blocks mouse intestinal alkaline phosphatase; purified mouse IAP, CDP-Star luminescence, 30 min; inhibition, % at 10 µM; 0.2% of 330,000 active; AID 2806;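 active = inhibition of at least 40% at 10 µM in the primary screen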;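 also: plate controls were DMSO with enzyme for no effect and no enzyme wells for full effect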
mIAP act = increases mouse intestinal alkaline phosphatase activity | muIAP, CDP-Star luminescence, 30 min; active compounds read high; 1 = vehicle-only enzyme signal, 0 = enzyme-free wells | activation factor at 10 µM | 0.24% of 330,000 active | AID 2805;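 active = activation factor of at least 2 at 20 µM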
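Assay system: mouse IAP enzyme; Reagent: CDP-Star chemiluminescent phosphatase substrate; Compound: DMSO-dissolved test compounds; Incubation: 30 min, room temperature; Technique: luminescence from enzymatic CDP-Star hydrolysis; Controls: DMSO-only wells and no-enzyme negative control.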
mIAP inh confirm = mouse IAP inhibition confirmation; 4.7% of 11,000 active; inhibition, % at 10 µM; shares compounds with mIAP block; purified mouse IAP, CDP-Star luminescence, 30 min;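 active = inhibition of at least 40% at 10 µM in either of the two replicates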;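 also: plate controls were DMSO wells with enzyme for no effect and buffer wells lacking enzyme for full effect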
* = called active by the depositor; / = not tested or not shown.

SMILES	hIAP activ	bIAP activator	bIAP inhibitor	hIAP inh	mIAP block	mIAP act	mIAP inh confirm
Cc1nn(-c2ccccc2)c(Oc2ccccc2)c1C=O	0.91	1	2	9	-1	1	/
O=C(N/N=C/c1cc(Cl)cc([N+](=O)[O-])c1O)c1ccccc1NS(=O)(=O)c1cccs1	1.2	/	/	-22	41*	0.59	44*
O=S(=O)(c1ccc(NC(=S)N/N=C/c2ccc(O)c(O)c2)cc1)N1CCOCC1	0.66	/	/	34	70*	0.29	76*
COc1cc(NC(=O)Cn2nc(Cc3cccnc3)c3ccccc3c2=O)cc(OC)c1OC	0.84	1.1	-6	16	-1	1	/
Cn1c(=O)c2sccc2n2c(CCCC(=O)NC3CCN(Cc4ccccc4)CC3)nnc12	1.2	/	/	-23	-8	1.1	/
N#Cc1c2c(c(NCc3ccco3)n3c1nc1ccccc13)CCC2	1.1	0.9	12	-11	50*	0.49	57*
Cc1ccc(Nc2nc(-c3ccc(O)c(O)c3)cs2)nc1	1.1	0.8	20	-8	46*	0.54	52*
COc1cc(OC)c(NC(=O)CN(C)S(=O)(=O)c2ccc3[nH]c(=O)oc3c2)cc1Cl	1.2	/	/	-21	64*	0.36	86*
O=C(Nc1nc(-c2ccco2)c(-c2ccco2)s1)c1ccc(F)cc1F	0.92	/	/	8	51*	0.49	60*
C[C@H](CO)N1C[C@H](C)[C@@H](CN(C)S(=O)(=O)c2ccc(F)cc2)Oc2ccc(NC(=O)NC3CCCCC3)cc2C1=O	1.3	/	/	-27	-317	4.2*	-120
O=C(NCCCN1CCOCC1)C(=O)N/N=C/c1ccccc1Cl	0.86	/	/	14	5	0.95	/
N#Cc1sc2nc(C3CC3)cc(-c3ccccc3)c2c1N	1.3	0.9	15	-29	-14	1.1	/
Cc1csc2c(=O)[nH]cnc12	0.93	0.9	6	7	3	0.97	/
O=C(c1cc(Br)c(Br)s1)N1CCc2ccccc2C1	0.92	/	/	8	4	0.96	/
O=C(NNC(=O)c1ccc(O)cc1O)c1ccc(-c2ccccc2)cc1	1.4	/	/	-42	43*	0.57	40*
CC(=O)c1ccc2c(c1)C1C=CCC1C(C(=O)O)N2 (stereo not drawn)	0.88	1.1	-7	12	47*	0.53	59*
CCCCn1c(=N)n(CC(=O)c2ccco2)c2ccccc21	0.88	0.8	18	12	-7	1.1	/
O=S(=O)(c1ccc2c(c1)C(O)c1ccccc1CC2)C(F)(F)F (stereo not drawn)	0.93	/	/	7	-3	1	/
COc1cc(NC(=O)NCC2CCN(Cc3ccccc3F)CC2)cc(OC)c1	1.3	/	/	-32	-208	3.1*	-167
O=C(c1ccc2oc(CCCc3ccccc3)nc2c1)N1CCCC1	0.81	/	/	19	-7	1.1	/
O=C(COC(=O)c1ccc(Br)o1)Nc1ncc([N+](=O)[O-])s1	0.88	/	/	12	61*	0.39	59*
Cc1ccc(-c2csc(N)n2)s1	0.77	1	3	23	68*	0.32	78*
COc1ccc(S(=O)(=O)N(C)C[C@H]2Oc3ccc(NC(=O)NC4CCCCC4)cc3C(=O)N([C@H](C)CO)C[C@@H]2C)cc1	0.94	/	/	6	-373	4.7*	-174
Nc1c(NC=O)c(=O)n(Cc2ccccc2)c(=O)n1Cc1ccccc1	1.2	/	/	-18	3	0.97	/
O=C(Nc1ccc(Cl)c(Cl)c1)Nc1ccc(Br)cc1F	0.95	1.1	-10	5	-253	3.5*	-124
SMILES	hIAP activ	bIAP activator	bIAP inhibitor	hIAP inh	mIAP block	mIAP act	mIAP inh confirm
O=C1c2c(O)cc(O)cc2O[C@H](c2ccc(O)c(O)c2)[C@@H]1O	0.91	0.8	24	9	64*	0.36	58*
COc1ccc(N2CCN(C(=O)NC3CC(=O)N(c4ccc(OC)cc4)C3)CC2)cc1 (stereo not drawn)	0.99	1.2	-17	1	3	0.97	/
COCCn1c(=O)[nH]c(=O)c2c(C(F)(F)F)cc(-c3cccs3)nc21	0.93	0.8	16	7	-1	1	/
Cc1cc(C)cc(NC(=O)C2CCN(S(=O)(=O)c3ccc4c(c3)NC(=O)C(C)S4)CC2)c1 (stereo not drawn)	1.4	/	/	-44	-145	2.5*	-96
O=C(Nc1nc(-c2ccco2)c(-c2ccco2)s1)C1CC(=O)N(c2ccc3c(c2)OCCO3)C1 (stereo not drawn)	0.91	0.9	5	9	54*	0.46	69*
c1coc(-c2nnc(-c3ccco3)nn2)c1	1.1	/	/	-10	71*	0.29	81*
C=CCNC(=O)c1ccc(NC(=O)C2=CSCCO2)cc1	1	/	/	-2	2	0.98	/
CS(=O)(=O)c1ccc(Cl)c(NC(=O)CSc2nnc(C3CC3)n2C2CC2)c1	1.1	/	/	-6	1	0.99	/
COCc1cc(=O)n2[nH]c(-c3ccsc3-n3c(C)ccc3C)cc2n1	0.91	1	4	10	56*	0.44	58*
O=C(CCN1C(=O)C2CC=CCC2C1=O)Nc1cc(C(F)(F)F)ccc1N1CCCC1 (stereo not drawn)	1	/	/	-5	5	0.95	/
Cc1ccc(S(=O)(=O)/N=C2/NC(=O)/C(=C\c3ccccc3)S2)cc1	1.1	/	/	-8	3	0.97	/
COc1ccc(NC(=O)Nc2ccc3c(c2)C(=O)N([C@H](C)CO)C[C@H](C)[C@@H](CN(C)S(=O)(=O)c2cccs2)O3)cc1	1	/	/	-4	-175	2.7*	-110
CCOc1ccc(C(=O)CN2CCN(S(=O)(=O)c3ccc(OC)cc3)CC2)cc1	0.95	1	2	5	11	0.89	/
Oc1ccccc1N=N/C(=N/Nc1ccccc1O)c1ccccc1	0.95	/	/	5	4	0.96	/
CCCn1c(SCC(=O)Nc2ccccc2C(=O)NC2CC2)n[nH]c1=O	0.92	/	/	8	3	0.97	/
C[C@H](CO)N1C[C@H](C)[C@@H](CN(C)S(=O)(=O)c2cccs2)Oc2ccc(NC(=O)NC3CCCCC3)cc2C1=O	0.98	/	/	2	-264	3.6*	-160
O=C(O)Cn1nnc(-c2cccs2)n1	0.96	1	-1	4	3	0.97	/
O=c1oc2cc(O)ccc2s1	1.1	/	/	-11	48*	0.52	72*
CCCCNC(=O)Oc1c(Br)cc2sc(=O)oc2c1Br	1.1	/	/	-12	78*	0.22	81*
O=C(NCCc1ccccc1)C(=O)NCCC1CCCCN1S(=O)(=O)c1cccs1 (stereo not drawn)	1	/	/	-3	6	0.94	/
